Values after ≈ are worked out from the molar mass of the structure shown.

This note sets out measurements from paper PMC4232467 (Nature chemical biology, 2014).

Common to all, as to experiment: Susceptibility testing
Common to all, as to assay type: cell-based

Assay [1] has as its system Escherichia coli (TEM-3) ESBL producer. As to conditions: read-out: Minimum inhibitory concentrations (MICs; μg/mL) Escherichia coli (TEM-3). The procedure, abridged:
(§1)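 Broth susceptibility testing of clinical isolates resistant to third-generation cephalosporins, run and read per CLSI guidelines. […] Compounds were dissolved in DMSO and diluted into Mueller Hinton medium, with DMSO kept below 5%. Values are the average of three independent experiments.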

Assay [2] concerns Enterobacter cloacae (AmpC overproducer). As to conditions: read-out: Minimum inhibitory concentrations (MICs; μg/mL) Enterobacter cloacae. The procedure, abridged: as §1
For assay [3], the system named is Citrobacter freundii (AmpC overproducer). The note with it: read-out: Minimum inhibitory concentrations (MICs; μg/mL) Citrobacter freundii. The procedure, abridged:
as §1

In assay [4] the test system is Escherichia coli (CTX-M-14) ESBL producer. The note with it: read-out: Minimum inhibitory concentrations (MICs; μg/mL) Escherichia coli (CTX-M-14). The procedure, abridged: as §1

For the compound `CO/N=C(\C(=O)N[C@@H]1C(=O)N2C(C(=O)O)=C(COC(C)=O)CS[C@H]12)c1csc(N)n1` [Cefotaxime, cefotaxime], the MIC in assay [1] stood at 8 µg/mL (≈ 17.6 µM); in assay [2] it was 64 µg/mL (≈ 141 µM); in assay [3] it was 16 µg/mL (≈ 35.1 µM); in assay [4], 256 µg/mL (≈ 562 µM).
